# NPY-Y2 antag – antagonists of human neuropeptide Y receptor Y2; P49146; NPY-Y2 expressing cells, antagonist mode; inhibition, % at 2.7 µM; hit rate 0.99% among 140,000;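 also: 0% = vehicle with agonist challenge and 100% = reference antagonist with challenge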
# NPY-Y1 antag – antagonists of human neuropeptide Y receptor Y1; P25929; HEK293-CNG Y1 cells, membrane potential fluorescence; NPY at EC95, then isoproterenol; inhibition, % at 3.6 µM; hit rate 1% among 200,000;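 active = inhibition above the campaign mean inhibition of all tested compounds plus 3 SD, cut at about 20% in these data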;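 also: 0% = DMSO wells given NPY plus isoproterenol and 100% = isoproterenol alone without NPY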
# Target sequence (P25929 whole entry, looked up): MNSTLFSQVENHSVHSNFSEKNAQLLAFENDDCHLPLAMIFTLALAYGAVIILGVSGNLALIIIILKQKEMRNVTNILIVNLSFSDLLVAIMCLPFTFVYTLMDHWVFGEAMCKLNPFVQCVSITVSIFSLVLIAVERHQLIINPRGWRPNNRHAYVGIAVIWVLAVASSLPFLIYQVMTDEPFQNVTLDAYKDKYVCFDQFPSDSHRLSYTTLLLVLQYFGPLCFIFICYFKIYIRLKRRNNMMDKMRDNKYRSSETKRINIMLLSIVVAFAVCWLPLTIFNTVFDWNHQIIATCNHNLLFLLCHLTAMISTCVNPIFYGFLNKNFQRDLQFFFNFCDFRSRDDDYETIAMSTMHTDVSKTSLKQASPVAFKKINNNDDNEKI
#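 Test system – HEK293 Y1/CNG channel cell line · Also added – NPY agonist 25 nM, then isoproterenol 1 µM plus Ro 20-1724 25 µM · Compound dosing – one concentration, 3.6 µM, in 0.4% DMSO · Schedule – compound incubation 1 h at room temperature, readout 45 min post-stimulation · Technique – fluorescence, membrane potential probe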
# NPY-Y1 PAM-ag – potentiators or agonists of human neuropeptide Y receptor Y1; P25929; NPY-Y1 expressing cells, potentiator/agonist activation; activation, % at 3.6 µM; hit rate 0.37% among 220,000; AID 1304; in the data active = activation above about 33%, passing the limit was not always enough;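 also: cells stimulated with NPY at EC10 then isoproterenol at EC100; 0% = low agonist plus stimulus and 100% = saturating agonist plus stimulus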
# Measles CPE – protection of cells from measles virus. Measles virus-infected cells, CPE protection, absorbance. protection (pct of control), % at 4 µM. hit rate 1.5% among 140,000; in the data active = protection mostly above about 24%, no sharp cut-off; inactive = mostly below about 26%
# Mdm2 ligase inh – inhibitors of human Mdm2 E3 ubiquitin ligase. AID 1230. hit rate 0.11% among 210,000. Q00987. cell-based MDM2 ubiquitination luciferase reporter, 2 h; 0 = plate control, 100 = twice control, blank-subtracted. signal enhancement, % at 5 µM;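 active = signal enhancement of 30% or more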;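 also: luminescence tracks abundance of the self-degrading MDM2-luciferase fusion protein; higher signal means inhibition of MDM2 E3 ligase activity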
#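 Test system: mammalian cells stably expressing self-ubiquitinating, self-degrading MDM2 E3–luciferase fusion; Amount: 2000 cells in each well; Medium: DMEM; Schedule: 4 h settle plus 2 h compound, 37 °C; Technique: SteadyLite luciferase luminescence after 15 min room-temperature reagent incubation; Benchmarks: plate control and blank wells.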
# NPY2 pot ag – potentiators or agonists of human neuropeptide Y receptor Y2; cells expressing NPY-Y2, potentiator/agonist read-out; activation, % at 3.6 µM; hit rate 0.45% among 220,000; in the data active = activation above about 27%;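 also: cells stimulated with NPY near EC25 plus isoproterenol at EC100; 0% = vehicle plus submaximal agonist and 100% = vehicle plus saturating agonist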
# NPY1 antag conf – human NPY-Y1 antagonism, confirmation. shares compounds with NPY-Y1 antag. inhibition, % at 3.6 µM. HEK293-CNG NPY-Y1, membrane potential fluorescence, cAMP; NPY challenge against isoproterenol-raised cAMP. hit rate 21% among 1,200; in the data active = inhibition above about 20%;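 also: 0% = vehicle with agonist plus stimulus and 100% = stimulus alone without agonist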
# NPY2 antag ctr – antagonizes human NPY-Y2, counter-screen to NPY-Y1 antagonists. shares compounds with NPY-Y1 antag. HEK293 NPY-Y2 CNG membrane potential fluorescence, antagonism; cells given NPY, then isoproterenol. inhibition, % at 3.6 µM. hit rate 28% among 1,200. AID 1255;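 also: 0% = DMSO with agonist challenge and 100% = reference antagonist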
# The depositor's hits bear a star; . = no result given. Rows were chosen to be rich in hits. Some 2.8% of all compounds tested hit in one or more screens of this group. Rule as the data show it, unless noted: active = inhibition above about 17%; inactive = the rest.
SMILES,NPY-Y2 antag,NPY-Y1 antag,NPY-Y1 PAM-ag,Measles CPE,Mdm2 ligase inh,NPY2 pot ag,NPY1 antag conf,NPY2 antag ctr
COc1cccc(NC(=O)c2cc(-c3ccncc3)nc3c(C)cc(C)cc23)c1,.,22*,-62,.,-19,-67,28*,29*
COC(=O)c1ccccc1NC(=O)CN1CCC(NC(=O)c2ccc(C)cc2)CC1,3,-1,-15,3,-16,-1,.,.
COn1c(SCc2ccc(Cl)cc2)nc2ccccc2c1=O,10,38*,-52,1,2,-16,27*,21*
COc1ccc(N2CCN(C(c3cccc(OC)c3OC)c3nnnn3C3CCCC3)CC2)cc1 (stereo unspecified),9,23*,-43,16,-11,-13,22*,9
O=C(c1cc(C2CC2)nc2ccc(Br)cc12)N1N=C(C(F)F)CC1(O)C(F)F (stereo unspecified),-5,-5,41,7,0,10,.,.
CN(C)S(=O)(=O)c1cc(NC(=O)CN2CCCc3ccccc32)ccc1Cl,.,71*,19,.,6,8,1,3
Cc1onc(-c2ccc(Cl)cc2)c1-c1ccnn1S(=O)(=O)c1cccc(C(F)(F)F)c1,.,.,-3,.,-8,-2,.,.
C/C(CCc1ccc2c(c1)OCO2)=N\N=C1\NC(=O)CC(C(=O)Nc2ccc(Cl)cc2)S1 (stereo unspecified),9,2,4,3,-9,-19,.,.
CC1CN(CC(O)COc2ccc(C(=O)c3ccccc3)cc2)CC(C)O1 (stereo unspecified),2,1,-14,5,-29,-12,.,.
CCOc1ccccc1NC(=O)C(NCC1(N2CCCCC2)CCCCC1)c1ccccc1 (stereo unspecified),.,34*,-27,.,-21,-13,31*,30*
COc1ccc(S(=O)(=O)NCC2CCCN(C(=O)CC3CCCC3)C2)cc1 (stereo unspecified),.,12,19,.,-7,5,.,.
CCCC(C)C(=O)Nc1nc(C)c(-c2csc(Nc3ccccc3OC)n2)s1 (stereo unspecified),9,24*,2,7,-4,-14,13,6
CC1c2ccccc2SC(CCCN(C)C)c2ccccc21 (stereo unspecified),6,20,-39,12,-6,-10,.,.
COc1cccc(Oc2cn[nH]c2-c2ccc(O)cc2O)c1,7,153*,-22,.,-28,15,61*,4
O=C(Nc1ccccc1)C1=C[C@H](c2csc3ccccc23)C[C@H](OCc2ccc(CO)cc2)O1,.,26*,-3,.,.,-15,9,8
COc1ccc(OC)c(NS(=O)(=O)c2ccc(N3CCCC3=O)cc2)c1,8,44*,-5,0,-10,1,-3,15
CC(C)OC(=O)CSc1nnc(CNc2nc(-c3ccccc3)cs2)n1C,4,6,-7,6,-3,-2,.,.
O=C(CSc1nnc(COc2ccccc2)n1Cc1ccco1)c1ccc(F)cc1,17,20*,-20,.,2,-20,4,7
Oc1ccccc1CNCCCNCc1ccccc1O,10,30*,-70,3,-7,-16,12,17
Cc1c(NC(=O)/C(C#N)=C/c2ccc(-c3cccc(Cl)c3)o2)c(=O)n(-c2ccccc2)n1C,15,26*,13,5,-7,2,11,6
Cc1ccc(-n2nc(C)c3c2OC(N)=C(C#N)C3c2ccncc2)cc1 (stereo unspecified),0,24*,27,10,-10,10,-2,11
Cc1nn(-c2ccccc2)c2sc(C(=O)O)cc12,13,25*,-52,29,-14,-19,22*,15
O=C(CSc1nc2ccccc2c(=O)n1Cc1ccco1)N1CCCC1,.,-1,-3,.,0,1,.,.
O=C(CSc1nnc(Cc2ccccc2)o1)NCc1ccc2c(c1)OCO2,.,9,-11,.,7,-2,.,.
Clc1cccc(Cl)c1CSc1cc2c(nn1)-c1ccccc1CC2,1,-2,-10,8,-2,-5,.,.
SMILES,NPY-Y2 antag,NPY-Y1 antag,NPY-Y1 PAM-ag,Measles CPE,Mdm2 ligase inh,NPY2 pot ag,NPY1 antag conf,NPY2 antag ctr
CC(NCc1ccc(-c2ccccc2)cc1)C(O)c1ccccc1 (stereo unspecified),10,20*,-78,2,5,-28,18,29*
CCCC(c1nnnn1Cc1cccs1)N1CCN(C2CCCC2)CC1 (stereo unspecified),15,25*,-8,20,5,3,5,3
Cc1nn(S(=O)(=O)c2ccccc2)c(C)c1Sc1ccc([N+](=O)[O-])cc1,7,24*,-4,7,5,7,6,4
O=C(CSc1nnc(-c2ccc(S(=O)(=O)N3CCCC3)cc2)o1)NCc1ccco1,2,-3,-2,18,-23,13,.,.
O=S(=O)(NCc1cccnc1)c1cccc2cccnc12,1,4,-25,1,-7,-5,.,.
CCOC(=O)c1cc(C(=O)NC(C)c2ccccc2)c(C)[nH]c1=O (stereo unspecified),.,-2,-1,.,-3,-6,.,.
Cc1ccc(C(=O)OCC(=O)NC2CCCCC2)s1,.,0,-9,.,-4,4,.,.
COc1ccc(C2(C(=O)NCCCN3CCOCC3)CCOCC2)cc1,2,-2,5,2,-23,-11,.,.
S=c1[nH]nc(-c2ccc3ccccc3n2)o1,12,20*,-3,1,-11,-11,11,7
CCCCCC(=O)Nc1ccccc1N1CCN(c2ccccc2)CC1,5,22*,-49,32,-50,-16,6,15
O=C(COC(=O)C1CCN(/C=C/C(=O)C(F)(F)F)CC1)Nc1cccc(F)c1,1,2,-11,5,-3,-6,.,.
COc1cccc(C2=NOC(C(=O)NCc3ccccc3)C2)c1 (stereo unspecified),10,45*,-30,23*,7,-39,17,28*
COC(=O)[C@H](CC(C)C)NC(=O)Nc1cccc(Br)c1,1,-1,6,9,-5,13,.,.
CCOC(=O)c1cnc(SCc2cccc(C)c2)nc1N,9,10,-8,3,-12,-15,.,.
Clc1ccc(SCCOCCN2CCc3ccccc3C2)cc1,.,23*,-23,.,-2,-5,15,12
Cc1cc(NC(=O)CSc2ccc3nnc(CCNS(=O)(=O)c4ccccc4)n3n2)no1,.,-5,-9,.,3,-8,.,.
COc1ccc(C2=Nn3c(nnc3-c3ccccn3)SC2)cc1OC,2,2,-3,8,-7,-1,.,.
CCCCN1C(=O)N(C)C2NC(=S)NC21 (stereo unspecified),.,.,14,.,-90,-10,.,.
CCCCN(CCCC)CC(O)COc1ccccc1C(=O)Nc1ccccc1 (stereo unspecified),.,46*,-22,.,4,-26,18,18*

# Source: PubChem BioAssay (several laboratories)
